Experimental data reported in ChEMBL document CHEMBL1127688, “Guaiacoxypropanolamine derivatives of capsaicin: a new family of beta-adrenoceptor blockers with intrinsic cardiotonic properties” (J Med Chem, 1994).

Legend:
[1] = tested on: Rattus norvegicus; experiment: Heart rate of the urethane-anesthetized normotensive Wistar rat was tested 60 min after inducing the compound on dose of 1.0 mg/kg; assay type: functional
How it was run: (§1)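 Urethane-anesthetized normotensive Wistar rats given a single iv injection at 1.0 mg/kg. Blood pressure (mmHg) and heart rate (beats/min) recorded, and the change reported at 5, 10, 15, 30 and 60 min after dosing. Saline-injected controls. Mean ± SE, n = 8. Significance versus saline by analysis of variance.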

[2] = tested on: Rattus norvegicus; experiment: Heart rate of the urethane-anesthetized normotensive Wistar rat was tested 30 min after inducing the compound on dose of 1.0 mg/kg; assay type: functional; how it was run: as §1
[3] = tested on: Rattus norvegicus; experiment: Blood pressure of the urethane-anesthetized normotensive Wistar rat was tested 60 min after inducing the compound on dose of 1.0 mg/kg; assay type: functional; how it was run: as §1
[4] = tested on: Rattus norvegicus; experiment: Blood pressure of the urethane-anesthetized normotensive Wistar rat was tested 30 min after inducing the compound on dose of 1.0 mg/kg; assay type: functional; how it was run: as §1
[5] = tested on: Rattus norvegicus; experiment: Heart rate of the urethane-anesthetized normotensive Wistar rat was tested 15 min after inducing the compound on dose of 1.0 mg/kg; assay type: functional; how it was run: as §1
[6] = tested on: Rattus norvegicus; experiment: Blood pressure of the urethane-anesthetized normotensive Wistar rat was tested 15 min after inducing the compound on dose of 1.0 mg/kg; assay type: functional; how it was run: as §1
[7] = species on record: Cavia porcellus; experiment: Positive chronotropic effect was evaluated on atrial muscles of the guinea pig; assay type: functional, Muscle tissue; settings: for Kb: Cavia porcellus, Muscle tissue, read-out: pA2 (converted)
[8] = tested on: Rattus norvegicus; experiment: Heart rate of the urethane-anesthetized normotensive Wistar rat was tested 5 min after inducing the compound on dose of 1.0 mg/kg; assay type: functional; how it was run: as §1
[9] = tested on: Rattus norvegicus; experiment: Blood pressure of the urethane-anesthetized normotensive Wistar rat was tested 10 min after inducing the compound on dose of 1.0 mg/kg; assay type: functional; how it was run: as §1
[10] = tested on: Rattus norvegicus; experiment: Heart rate of the urethane-anesthetized normotensive Wistar rat was tested 10 min after inducing the compound on dose of 1.0 mg/kg; assay type: functional; how it was run: as §1
[11] = tested on: Rattus norvegicus; experiment: Blood pressure of the urethane-anesthetized normotensive Wistar rat was tested 5 min after inducing the compound on dose of 1.0 mg/kg; assay type: functional; how it was run: as §1
[12] = species on record: Cavia porcellus; experiment: Positive inotropic effect was evaluated on atrial muscles of the guinea pig; assay type: functional, Muscle tissue; settings: for Kb: Cavia porcellus, Muscle tissue, read-out: pA2 (converted)
[13] = tested on: Rattus norvegicus; experiment: Change in blood pressure was tested by inducing ia injection at a dose 0.1 mg/kg in rat; assay type: functional; settings: route intra-arterial
[14] = tested on: Rattus norvegicus; experiment: Minimum dose of iv injection that shows vagus reflex and a heart rate decrease of 50 beats/min in non-vagotomized rats; assay type: functional
How it was run: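 Non-vagotomized rats given increasing iv doses. The value is the lowest dose (mg/kg) that elicits a vagus reflex with a heart-rate fall of 50 beats/min. Compounds were scored ineffective if no such response occurred below 3 mg/kg. n = 8.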

[15] = tested on: Rattus norvegicus; experiment: Change in blood pressure was tested by inducing ia injection at a dose 0.01 mg/kg in rat; assay type: functional; settings: route intra-arterial
How it was run: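 Urethane-anaesthetised normotensive Wistar rats; single intra-arterial bolus via the superficial epigastric artery. Read-out is the depressor change in systemic blood pressure in mmHg. Data are means ± SE, n = 8, analysed by ANOVA.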

SMILES | HR [1] | HR [2] | BP [3] | BP [4] | HR [5] | BP [6] | Kb [7] | HR [8] | BP [9] | HR [10] | BP [11] | Kb [12] | further results
CCCCCCCCC(=O)NCc1ccc(OCC(O)CNCCCCCC)c(OC)c1 (configuration not stated) | -8 beats min-1 | -12.67 beats min-1 | 1.89 mmHg | -2.11 mmHg | -14.89 beats min-1 | -4.44 mmHg | 933 nM | -35.56 beats min-1 | -2.89 mmHg | -24.11 beats min-1 | -2.22 mmHg | 66.1 nM | 
CCCCCCCCC(=O)NCc1ccc(OCC(O)CNCCC)c(OC)c1 (stereo in doubt; 6) |  |  |  |  |  |  | 93.3 nM |  |  |  |  | 25.1 nM | HR ([1]; 1 mg/kg): -7.56 beats min-1; HR ([2]; 1 mg/kg): -5 beats min-1; BP ([3]; 1 mg/kg): 4.78 mmHg; BP ([4]; 1 mg/kg): -1.11 mmHg; HR ([5]; 1 mg/kg): -19.89 beats min-1; BP ([6]; 1 mg/kg): -1.89 mmHg; HR ([8]; 1 mg/kg): -36.78 beats min-1; BP ([9]; 1 mg/kg): -2.67 mmHg; HR ([10]; 1 mg/kg): -28.22 beats min-1; BP ([11]; 1 mg/kg): -1.56 mmHg
CCCCCCCCC(=O)NCc1ccc(OCC(O)CNC(C)C)c(OC)c1 (configuration not stated) | -20 beats min-1 | -32.67 beats min-1 | -1.33 mmHg | -6.67 mmHg | -35.44 beats min-1 | -2.89 mmHg | 17 nM | -50.22 beats min-1 | -1.22 mmHg | -40.78 beats min-1 | -0.44 mmHg | 8.51 nM | 
CCCCCCCCC(=O)NCc1ccc(OCC(O)CNC(C)(C)C)c(OC)c1 (configuration not stated) | -18.5 beats min-1 | -24.88 beats min-1 | 4.63 mmHg | 1.25 mmHg | -29.5 beats min-1 | 2.38 mmHg | 39.8 nM | -45 beats min-1 | 3.38 mmHg | -37.75 beats min-1 | 3.13 mmHg | 15.8 nM | 
CCCCCCCCC(=O)NCc1ccc(OCCO)c(OC)c1 |  |  |  |  |  |  |  |  |  |  |  |  | BP [13]: -44.2 mmHg; Dose [14]: 0.3 mg/kg
COc1cc(CNC(=O)CCCC/C=C/C(C)C)ccc1O [CAPSAICIN] |  |  |  |  |  |  |  |  |  |  |  |  | BP [15]: -49.5 mmHg; Dose [14]: 0.001 mg/kg
CCCCCCCCC(=O)NCc1ccc(OCC(O)CNC2CCCCC2)c(OC)c1 (configuration not stated) | 2.78 beats min-1 | -1.78 beats min-1 | 0.67 mmHg | 1.33 mmHg | -11.67 beats min-1 | -3.67 mmHg |  | -32.33 beats min-1 | -4.22 mmHg | -28.44 beats min-1 | -4.11 mmHg |  | 
CC(C)NCC(O)COc1cccc2ccccc12 (configuration not stated) [PROPRANOLOL] | -52.14 beats min-1 | -62.57 beats min-1 | 2.17 mmHg | -4.67 mmHg | -65.28 beats min-1 | -6.5 mmHg |  | -57.28 beats min-1 | -6.33 mmHg | -63.85 beats min-1 | -2.83 mmHg |  | 
CCCCCCCCC(=O)NCc1ccc(OCC(O)CNCC)c(OC)c1 (configuration not stated) | 2.56 beats min-1 | -21.11 beats min-1 | 1.88 mmHg | -2.44 mmHg | -28 beats min-1 | 1.11 mmHg | 117 nM | -38.33 beats min-1 | 2.56 mmHg | -32.22 beats min-1 | 7.44 mmHg | 53.7 nM | 
CCCCCCCCC(=O)NCc1ccc(OCC(O)CNC(C)CC)c(OC)c1 (configuration not stated) | -9.56 beats min-1 | -25.11 beats min-1 | 1.22 mmHg | -0.88 mmHg | -32.33 beats min-1 | 3.33 mmHg | 120 nM | -38.56 beats min-1 | 4.89 mmHg | -35.44 beats min-1 | 4.11 mmHg | 22.4 nM | 
CCCCCCCCC(=O)NCc1ccc(OCC(O)CNCCCCC)c(OC)c1 (configuration not stated) | -6.56 beats min-1 | -5.78 beats min-1 | 2.44 mmHg | 3.67 mmHg | -10.22 beats min-1 | -0.88 mmHg | 64.6 nM | -25.11 beats min-1 | -1.67 mmHg | -23.33 beats min-1 | -4.67 mmHg | 28.2 nM | 
CCCCCCCCC(=O)NCc1ccc(OCCN(C)C)c(OC)c1 |  |  |  |  |  |  |  |  |  |  |  |  | BP [13]: -21.6 mmHg; Dose [14]: 0.5 mg/kg
CCCCCCCCC(=O)NCc1ccc(OCC(O)CNCC(C)C)c(OC)c1 (configuration not stated) | 3.13 beats min-1 | 4.13 beats min-1 | 0.25 mmHg | 2 mmHg | -27.13 beats min-1 | 1.63 mmHg | 117 nM | -39.88 beats min-1 | 1.63 mmHg | -35.25 beats min-1 | -2.75 mmHg | 26.9 nM | 
CCCCCCCCC(=O)NCc1ccc(OCC(O)CNC)c(OC)c1 (configuration not stated) | 4.78 beats min-1 | 14.56 beats min-1 | 0.78 mmHg | 1.89 mmHg | -12.22 beats min-1 | -0.56 mmHg | 295 nM | -34.56 beats min-1 | -0.22 mmHg | -17.33 beats min-1 | -1.11 mmHg | 74.1 nM | 
CCCCCCCCC(=O)NCc1ccc(OCC(O)CNCCC)c(OC)c1 (stereo in doubt; 8) |  |  |  |  |  |  |  |  |  |  |  |  | HR ([1]; 1 mg/kg): -6.89 beats min-1; HR ([2]; 1 mg/kg): -14.11 beats min-1; BP ([3]; 1 mg/kg): -0.56 mmHg; BP ([4]; 1 mg/kg): -2.44 mmHg; HR ([5]; 1 mg/kg): -32 beats min-1; BP ([6]; 1 mg/kg): -3.11 mmHg; pA2 [7]: 6.79; HR ([8]; 1 mg/kg): -42.56 beats min-1; BP ([9]; 1 mg/kg): -2.56 mmHg; HR ([10]; 1 mg/kg): -35.33 beats min-1; BP ([11]; 1 mg/kg): -1.78 mmHg; pA2 [12]: 7.75
CCCCCCCCC(=O)NCc1ccc(OCC(O)CNCCCC)c(OC)c1 (configuration not stated) | -3.67 beats min-1 | -15.33 beats min-1 | 3.33 mmHg | 0.11 mmHg | -26.22 beats min-1 | -1.22 mmHg | 58.9 nM | -40 beats min-1 | -1.22 mmHg | -33.78 beats min-1 | -0.22 mmHg | 53.7 nM | 
CCCCCCCCC(=O)NCc1ccc(OCC(O)CNC2CC2)c(OC)c1 (configuration not stated) | -2.67 beats min-1 | -11.89 beats min-1 | 2.22 mmHg | 3.67 mmHg | -23.67 beats min-1 | 3.89 mmHg |  | -47.67 beats min-1 | 3.11 mmHg | -38.89 beats min-1 | -0.11 mmHg |  | 
CCCCCCCCC(=O)NCc1ccc(OCCN(CC)CC)c(OC)c1 |  |  |  |  |  |  |  |  |  |  |  |  | BP [13]: -15 mmHg; Dose [14]: 0.5 mg/kg
CCCCCCCCC(=O)NCc1ccc(O)c(OC)c1 [NONIVAMIDE] |  |  |  |  |  |  |  |  |  |  |  |  | BP [15]: -28.3 mmHg; Dose [14]: 0.005 mg/kg
